Activity calls are given as the source filed them.
How the values were obtained:
[1] = biological target: T1, Tyrosine-protein kinase JAK3 (Homo sapiens, UniProt P52333); assay: Inhibition of JAK3 in endogenous nucleic acid-stimulated human HaCaT cells assessed as reduction in CXCL10 expression at 100 nM measured after 24 hrs by ELISA
T1 sequence (P52333 whole entry): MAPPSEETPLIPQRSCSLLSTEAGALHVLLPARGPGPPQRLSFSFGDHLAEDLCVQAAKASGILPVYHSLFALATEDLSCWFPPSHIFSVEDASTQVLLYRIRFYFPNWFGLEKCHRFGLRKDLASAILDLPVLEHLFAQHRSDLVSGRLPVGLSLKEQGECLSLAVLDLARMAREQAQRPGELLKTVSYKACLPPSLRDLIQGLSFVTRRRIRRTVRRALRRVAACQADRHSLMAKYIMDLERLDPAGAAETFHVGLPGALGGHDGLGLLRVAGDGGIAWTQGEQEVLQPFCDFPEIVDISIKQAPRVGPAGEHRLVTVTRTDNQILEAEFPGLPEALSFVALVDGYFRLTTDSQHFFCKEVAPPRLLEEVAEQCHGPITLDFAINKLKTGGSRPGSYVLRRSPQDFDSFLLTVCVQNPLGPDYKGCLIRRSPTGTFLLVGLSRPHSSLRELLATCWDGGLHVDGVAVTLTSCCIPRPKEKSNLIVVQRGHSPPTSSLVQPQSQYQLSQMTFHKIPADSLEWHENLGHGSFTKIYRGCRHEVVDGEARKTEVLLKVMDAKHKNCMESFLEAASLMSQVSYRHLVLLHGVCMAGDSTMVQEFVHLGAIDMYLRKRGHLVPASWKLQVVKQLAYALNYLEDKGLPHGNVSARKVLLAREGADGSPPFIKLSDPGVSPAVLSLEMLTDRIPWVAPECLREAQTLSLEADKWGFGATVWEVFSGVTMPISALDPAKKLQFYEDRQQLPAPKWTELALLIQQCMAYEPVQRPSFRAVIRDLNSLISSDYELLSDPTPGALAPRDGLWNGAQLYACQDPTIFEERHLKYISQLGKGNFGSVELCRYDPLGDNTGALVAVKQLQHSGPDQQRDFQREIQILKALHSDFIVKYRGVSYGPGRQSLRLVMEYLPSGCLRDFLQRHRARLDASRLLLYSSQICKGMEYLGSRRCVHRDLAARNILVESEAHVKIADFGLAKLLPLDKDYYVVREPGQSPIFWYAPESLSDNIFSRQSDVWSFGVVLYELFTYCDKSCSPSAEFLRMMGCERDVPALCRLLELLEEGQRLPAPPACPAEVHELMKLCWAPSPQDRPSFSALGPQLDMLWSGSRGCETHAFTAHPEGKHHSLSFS

Mus musculus [2] = assay: Improvement in CLE-like skin lesions in 450 mJ/cm2 UV-irradiated lupus-prone TREX1-/- mouse model assessed as reduction in IFITM3 gene expression in lesional skin at 1 % administered topically for 7 days relative to control; type: functional, organism-based; details: time 7.0 day
Outline: (§1)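 Lesional skin from TREX1–/– mice given the topical JAK1 inhibitor or placebo underwent gene expression analysis for IFN-associated genes. Differential expression was defined as a change greater than twofold with p < 0.05 by Welch's t-test against placebo.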

Mus musculus [3] = assay: Improvement in CLE-like skin lesions in 450 mJ/cm2 UV-irradiated lupus-prone TREX1-/- mouse model assessed as reduction in CXCL10 gene expression in lesional skin at 1 % administered topically for 7 days relative to control; type: functional, organism-based; details: time 7.0 day
Outline: as §1

Mus musculus [4] = assay: Improvement in CLE-like skin lesions in 450 mJ/cm2 UV-irradiated lupus-prone TREX1-/- mouse model assessed as improvement in infiltrating dermal immune cells at 1 % administered topically for 7 days by H and E staining based histological analysis; type: functional, organism-based; details: time 7.0 day
Outline: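 Lesional skin from the topically treated or placebo-treated groups was processed for H&E and anti-CD45 immunohistology and viewed at ×400. Dermal infiltrate was graded as a CD45 inflammation score. Values are mean ± SEM and were compared by Mann-Whitney U test.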

Mus musculus [5] = assay: Improvement in CLE-like skin lesions in 450 mJ/cm2 UV-irradiated lupus-prone TREX1-/- mouse model assessed as reduction in IRF7 gene expression in lesional skin at 1 % administered topically for 7 days relative to control; type: functional, organism-based; details: time 7.0 day
Outline: as §1

Mus musculus [6] = assay: Improvement in CLE-like skin lesions in 450 mJ/cm2 UV-irradiated lupus-prone TREX1-/- mouse model assessed as improvement in epidermal thickness at 1 % administered topically for 7 days by H and E staining based histological analysis; type: functional, organism-based; details: time 7.0 day
Mus musculus [7] = assay: Improvement in CLE-like skin lesions in 450 mJ/cm2 UV-irradiated lupus-prone TREX1-/- mouse model assessed as reduction in CCL2 gene expression in lesional skin at 1 % administered topically for 7 days relative to control; type: functional, organism-based; details: time 7.0 day
Outline: as §1

Mus musculus [8] = assay: Improvement in CLE-like skin lesions in 450 mJ/cm2 UV-irradiated lupus-prone TREX1-/- mouse model assessed as reduction in IRF9 gene expression in lesional skin at 1 % administered topically for 7 days relative to control; type: functional, organism-based; details: time 7.0 day
Outline: as §1

[9] = biological target: Tyrosine-protein kinase JAK1 (Homo sapiens) (UniProt P23458); assay: Inhibition of JAK1 in endogenous nucleic acid-stimulated NHEK cells assessed as decrease in TREX1 gene expression at 1 uM relative to control; type: cell-based
Outline: (§2)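 NHEK primary keratinocytes were stimulated with endogenous nucleic acids (eNA) and then treated with inhibitor at 1 μM final, 4 samples per condition. Gene expression was compared with untreated eNA-stimulated cells. Downregulation was defined as greater than twofold with p < 0.05 by Welch's t-test.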
Target sequence in this assay (P23458 whole entry): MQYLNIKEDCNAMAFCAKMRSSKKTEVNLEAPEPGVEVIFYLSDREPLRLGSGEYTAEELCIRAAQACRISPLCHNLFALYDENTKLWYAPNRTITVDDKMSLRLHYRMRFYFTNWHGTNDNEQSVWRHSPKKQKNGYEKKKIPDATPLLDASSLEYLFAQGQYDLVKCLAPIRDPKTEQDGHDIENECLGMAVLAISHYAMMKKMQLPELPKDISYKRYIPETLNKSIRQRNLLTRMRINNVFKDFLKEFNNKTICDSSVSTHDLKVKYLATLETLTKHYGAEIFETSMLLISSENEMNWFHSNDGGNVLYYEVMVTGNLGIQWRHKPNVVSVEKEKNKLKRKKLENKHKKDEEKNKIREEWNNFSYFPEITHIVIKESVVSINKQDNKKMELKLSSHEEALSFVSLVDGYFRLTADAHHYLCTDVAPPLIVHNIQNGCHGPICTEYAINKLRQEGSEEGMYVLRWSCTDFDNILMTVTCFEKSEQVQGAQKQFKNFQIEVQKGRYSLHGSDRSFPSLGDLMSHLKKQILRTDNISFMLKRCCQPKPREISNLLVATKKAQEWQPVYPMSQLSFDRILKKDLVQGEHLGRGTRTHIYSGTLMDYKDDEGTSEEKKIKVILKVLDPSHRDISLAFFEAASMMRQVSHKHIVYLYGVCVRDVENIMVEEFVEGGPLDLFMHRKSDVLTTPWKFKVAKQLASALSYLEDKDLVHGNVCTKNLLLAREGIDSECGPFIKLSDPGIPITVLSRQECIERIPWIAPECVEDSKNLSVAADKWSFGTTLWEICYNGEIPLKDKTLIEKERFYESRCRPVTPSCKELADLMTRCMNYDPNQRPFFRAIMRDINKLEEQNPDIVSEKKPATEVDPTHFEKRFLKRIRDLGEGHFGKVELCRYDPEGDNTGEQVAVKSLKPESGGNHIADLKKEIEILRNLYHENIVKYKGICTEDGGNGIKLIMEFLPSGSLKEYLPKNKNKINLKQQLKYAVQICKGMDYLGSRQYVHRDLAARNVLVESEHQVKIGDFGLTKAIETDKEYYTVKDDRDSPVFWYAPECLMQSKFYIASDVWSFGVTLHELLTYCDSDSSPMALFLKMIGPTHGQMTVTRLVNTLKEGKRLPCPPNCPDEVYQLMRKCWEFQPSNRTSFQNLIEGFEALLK

Mus musculus [10] = assay: Improvement in CLE-like skin lesions in 450 mJ/cm2 UV-irradiated lupus-prone TREX1-/- mouse model assessed as reduction in scaling at 1 % administered topically for 7 days measured on day 4 and 7 post-dose; type: functional, organism-based; details: time 7.0 day
Outline: (§3)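 Topical treatment or placebo was given for 7 days, with n = 4 mice per group. Lesions were photographed daily and mice weighed every 2 days. Erythema, induration, scaling and lesion size were scored with the mouse-adapted revised CLASI (Mouse RCLASI) and reported as mean ± SEM.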

[11] = biological target: Tyrosine-protein kinase JAK1 (Homo sapiens) (UniProt P23458); assay: Inhibition of JAK1 in endogenous nucleic acid-stimulated NHEK cells assessed as decrease in Caspase 10 gene expression at 1 uM relative to control; type: cell-based
Outline: as §2
Target sequence in this assay (P23458 whole entry): as above

Mus musculus [12] = assay: Improvement in CLE-like skin lesions in 450 mJ/cm2 UV-irradiated lupus-prone TREX1-/- mouse model assessed as reduction in CCL9 gene expression in lesional skin at 1 % administered topically for 7 days relative to control; type: functional, organism-based; details: time 7.0 day
Outline: as §1

Mus musculus [13] = assay: Improvement in CLE-like skin lesions in 450 mJ/cm2 UV-irradiated lupus-prone TREX1-/- mouse model assessed as reduction in erythema at 1 % administered topically for 7 days measured on day 4 and 7 post-dose; type: functional, organism-based; details: time 7.0 day
Outline: as §3

[14] = biological target: Tyrosine-protein kinase JAK1 (Homo sapiens) (UniProt P23458); assay: Inhibition of JAK1 in endogenous nucleic acid-stimulated NHEK cells assessed as decrease in CXCL11 gene expression at 1 uM relative to control; type: cell-based
Outline: as §2
Target sequence in this assay (P23458 whole entry): as above

[15] = biological target: Tyrosine-protein kinase JAK1 (Homo sapiens) (UniProt P23458); assay: Inhibition of JAK1 in endogenous nucleic acid-stimulated NHEK cells assessed as decrease in TRAIL gene expression at 1 uM relative to control; type: cell-based
Outline: as §2
Target sequence in this assay (P23458 whole entry): as above

Mus musculus [16] = assay: Improvement in CLE-like skin lesions in 450 mJ/cm2 UV-irradiated lupus-prone TREX1-/- mouse model assessed as reduction in CXCL9 gene expression in lesional skin at 1 % administered topically for 7 days relative to control; type: functional, organism-based; details: time 7.0 day
Outline: as §1

[17] = biological target: Tyrosine-protein kinase JAK1 (Homo sapiens) (UniProt P23458); assay: Inhibition of JAK1 in endogenous nucleic acid-stimulated NHEK cells assessed as decrease in CXCL10 gene expression at 1 uM relative to control; type: cell-based
Outline: as §2
Target sequence in this assay (P23458 whole entry): as above

[18] = biological target: Tyrosine-protein kinase JAK1 (Homo sapiens) (UniProt P23458); assay: Inhibition of JAK1 in endogenous nucleic acid-stimulated human HaCaT cells assessed as reduction in CXCL10 expression at 1 uM measured after 24 hrs by ELISA
Target sequence in this assay (P23458 whole entry, looked up): as the sequence (P23458 whole entry) above

Mus musculus [19] = assay: Improvement in CLE-like skin lesions in 450 mJ/cm2 UV-irradiated lupus-prone TREX1-/- mouse model assessed as reduction in IRF1 gene expression in lesional skin at 1 % administered topically for 7 days relative to control; type: functional, organism-based; details: time 7.0 day
Outline: as §1

Mus musculus [20] = assay: Improvement in CLE-like skin lesions in 450 mJ/cm2 UV-irradiated lupus-prone TREX1-/- mouse model assessed as reduction in CCL5 gene expression in lesional skin at 1 % administered topically for 7 days relative to control; type: functional, organism-based; details: time 7.0 day
Outline: as §1

Mus musculus [21] = assay: Improvement in CLE-like skin lesions in 450 mJ/cm2 UV-irradiated lupus-prone TREX1-/- mouse model assessed as reduction in CCL7 gene expression in lesional skin at 1 % administered topically for 7 days relative to control; type: functional, organism-based; details: time 7.0 day
Outline: as §1

Mus musculus [22] = assay: Improvement in CLE-like skin lesions in 450 mJ/cm2 UV-irradiated lupus-prone TREX1-/- mouse model assessed as reduction in induration at 1 % administered topically for 7 days measured on day 4 and 7 post-dose; type: functional, organism-based; details: time 7.0 day
Outline: as §3

[23] = biological target: Tyrosine-protein kinase JAK1 (Homo sapiens) (UniProt P23458); assay: Inhibition of JAK1 in endogenous nucleic acid-stimulated NHEK cells assessed as decrease in AIM2 gene expression at 1 uM relative to control; type: cell-based
Outline: as §2
Target sequence in this assay (P23458 whole entry): as above

Mus musculus [24] = assay: Improvement in CLE-like skin lesions in 450 mJ/cm2 UV-irradiated lupus-prone TREX1-/- mouse model assessed as reduction in IFIT1 gene expression in lesional skin at 1 % administered topically for 7 days relative to control; type: functional, organism-based; details: time 7.0 day
Outline: as §1

[25] = biological target: Tyrosine-protein kinase JAK1 (Homo sapiens) (UniProt P23458); assay: Inhibition of JAK1 in endogenous nucleic acid-stimulated NHEK cells assessed as decrease in BlyS gene expression at 1 uM relative to control; type: cell-based
Outline: as §2

Mus musculus [26] = assay: Improvement in CLE-like skin lesions in 450 mJ/cm2 UV-irradiated lupus-prone TREX1-/- mouse model assessed as reduction in lession size at 1 % administered topically for 7 days measured on day 4 and 7 post-dose; type: functional, organism-based; details: time 7.0 day
Outline: as §3

CN(C)C(=O)/C(C#N)=C/c1ccc(-c2nc3cnc4[nH]ccc4c3n2C2CCCCC2)o1
inhibition (INH) [1]: Not Active

N#CCC1(n2cc(-c3ncnc4[nH]ccc34)cn2)CN(C2CCN(C(=O)c3ccnc(C(F)(F)F)c3F)CC2)C1 [ITACITINIB]
Activity (Mus musculus [2]): Active | Activity (Mus musculus [3]): Active | Activity (Mus musculus [4]): Active | Activity (Mus musculus [5]): Active | Activity (Mus musculus [6]): Active | Activity (Mus musculus [7]): Active | Activity (Mus musculus [8]): Active | fold change (FC) [9]: > 2 | Activity (Mus musculus [10]): Active | fold change (FC) [11]: > 2 | Activity (Mus musculus [12]): Active | Activity (Mus musculus [13]): Active | fold change (FC) [14]: > 2 | fold change (FC) [15]: > 2 | Activity (Mus musculus [16]): Active | fold change (FC) [17]: > 2 | inhibition (INH) [18]: Active | Activity (Mus musculus [19]): Active | Activity (Mus musculus [20]): Active | Activity (Mus musculus [21]): Active | Activity (Mus musculus [22]): Active | fold change (FC) [23]: > 2 | Activity (Mus musculus [24]): Active | fold change (FC) [25]: > 2 | Activity (Mus musculus [26]): Active

— ChEMBL document CHEMBL5712914, “Selective Janus Kinase 1 Inhibition Is a Promising Therapeutic Approach for Lupus Erythematosus Skin Lesions” (Front Immunol, 2020)
